Source: PubChem
KLK5 inh = blocks human kallikrein 5 protease activity; Q9Y337; recombinant hK5, fluorogenic AMC substrate cleavage; inhibition, % at 5 µM; 210,000 tested, 0.59% active; AID 873;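 active means inhibition of 40% or more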
thrombin 1536 = blocks human thrombin protease activity; P00734; alpha-thrombin, Boc-VPR-AMC fluorogenic substrate cleavage; inhibition, % at 5 µM; 220,000 tested, 0.26% active; AID 1046;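 active means inhibition at or above 40%; inactive means inhibition below 40%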
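Test system: human alpha-thrombin protein / Dosing: one concentration per compound, 5 µM, with 0.2% DMSO / Medium: pH 7.5 Tris-saline with Tween 20 / Benchmarks: no-compound enzyme wells and no-enzyme blanks / Read-out basis: percent inhibition of thrombin substrate cleavage / Timing: reaction at room temperature / Measured by: fluorescence, ex 355 nm, em 460 nm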
FXIa inh 1536 = inhibitors of human coagulation factor XIa | P03951 | purified FXIa, Boc-Glu-Ala-Arg-AMC fluorogenic substrate | inhibition, % at 5 µM | 220,000 tested, 0.14% active | AID 798;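 active means inhibition of at least 40%; inactive means inhibition below 40%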;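 further: fluorescence of freed AMC excited at 355 nm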
Target sequence (P03951 19-387 limits assumed): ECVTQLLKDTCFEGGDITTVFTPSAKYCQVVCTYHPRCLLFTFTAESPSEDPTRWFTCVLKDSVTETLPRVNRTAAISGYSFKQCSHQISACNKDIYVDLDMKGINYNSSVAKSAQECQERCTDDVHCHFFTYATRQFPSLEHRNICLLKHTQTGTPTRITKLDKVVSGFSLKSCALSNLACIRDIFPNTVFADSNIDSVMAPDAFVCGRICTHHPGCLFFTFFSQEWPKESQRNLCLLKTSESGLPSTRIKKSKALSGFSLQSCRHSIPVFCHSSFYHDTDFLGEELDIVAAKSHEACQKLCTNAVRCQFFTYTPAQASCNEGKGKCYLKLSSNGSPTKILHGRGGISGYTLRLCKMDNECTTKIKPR
Target sequence (P03951 388-625 limits assumed): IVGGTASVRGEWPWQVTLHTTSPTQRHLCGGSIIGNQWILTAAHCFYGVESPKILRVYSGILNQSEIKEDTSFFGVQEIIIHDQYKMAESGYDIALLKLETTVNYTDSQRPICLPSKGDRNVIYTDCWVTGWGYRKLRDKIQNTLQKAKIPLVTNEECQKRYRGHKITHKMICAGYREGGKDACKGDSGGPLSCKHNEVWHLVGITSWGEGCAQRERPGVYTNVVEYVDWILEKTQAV
EP2 antag = inhibitors of human EP2 prostaglandin E2 receptor | C6 glioma cells expressing human EP2, cAMP TR-FRET; cells stimulated with saturating PGE2 | inhibition, % at 25 µM | 260,000 tested, 0.52% active | AID 1422;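 active means percent inhibition above 40 after rounding to a whole number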;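 further: rat C6 glioma host cells with rolipram phosphodiesterase inhibitor present; the protocol text gives 20 µM as final concentration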
EP2 mod = EP2 receptor (human) modulation; induction, % at 25 µM; AID 940; P43116; EP2-expressing cells, cAMP HTRF FRET, PGE2 co-stimulation; 260,000 tested, 0.83% active;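 active means compounds whose cAMP rise, as percent of the full-agonist control response, exceeds 60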;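 further: rat C6 glioma line stably carrying human EP2 under a CMV promoter; the protocol text gives 20 µM as final concentration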
FXIIa inh = factor XIIa (human) inhibition; 220,000 tested, 0.3% active; purified FXIIa, Boc-QGR-AMC fluorogenic substrate, 2 h; P00748; inhibition, % at 5 µM; in the data active means inhibition above about 40%
EP2 confirm = human EP2 receptor cAMP induction, negative in counter-screens | shares compounds with EP2 mod | C6 glioma EP2 cells, cAMP HTRF induction; plus low (about EC15) PGE2 agonist | calls only at 20 µM (by protocol) | 1,300 tested, 47% active | AID 1080;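 active means cAMP induction above 50% in the main assay while under 30% in all four parallel counter assays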;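 further: rat C6 glioma cells stably expressing human EP2 receptor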
Of the large screens only hits and unclear results are named; the others gave an inactive call (follow-up assays come after a bar, where shown); ! = not confirmed by another sample. Shown are actives, neighbours in structure and some others; about 2.1% of the full set was active somewhere.

c1cncc(-c2nc(N3CCCCCC3)c3ccccc3n2)c1	EP2 mod 74 (no result: EP2 antag) | EP2 confirm active
COc1ccc(-c2csc3nc(C)nc(N4CCC(C)CC4)c23)cc1OC	EP2 mod 70 | EP2 confirm inactive
CCCCNc1nc(N(C)c2ccccc2)nc(-n2ccnc2)n1	EP2 mod 77 | EP2 confirm active
CN(C)c1ccc(C(=O)N2CCC(O)(c3ccccn3)CC2)cc1	none (no result: KLK5 inh, thrombin 1536, FXIa inh 1536, EP2 antag, FXIIa inh)
CC(=O)n1cc(Nc2ccc([N+](=O)[O-])cc2)c2ccccc21	none
CCOCCCNC(=S)N(CCCN(C)C)Cc1cc2ccc(OC)cc2[nH]c1=O	none (no result: KLK5 inh, thrombin 1536, FXIa inh 1536, FXIIa inh)
CCOC(Cn1c(SCc2cc(C(C)=O)ccc2OC)nc2ccccc2c1=O)OCC	none
N#CCSc1nccc(-c2cc(Cl)sc2Cl)n1	none
CSc1nc(Oc2ccccc2)c2sccc2n1	EP2 mod 66 | EP2 confirm active
CCc1ccc(N(CC(=O)N2CCN(C)CC2)S(C)(=O)=O)cc1	none (no result: KLK5 inh, thrombin 1536, FXIa inh 1536, FXIIa inh)
CCN1C2=C(C(=O)CCC2)C(c2ccc(O)c(Cl)c2)C2=C1CCCC2=O	none (no result: KLK5 inh, thrombin 1536, FXIa inh 1536, FXIIa inh)
CC(C)Sc1cc(N2CCOCC2)nc(-c2ccccc2)n1	EP2 mod 74 | EP2 confirm active
COc1ccc(-c2cc(C(F)(F)F)nc(NC3CCCC3)n2)cc1OC	EP2 mod 68.3 | EP2 confirm inactive
CC(=O)Nc1nc(-c2ccc3c(c2)CCN3C(=O)C2CCCCC2)cs1	none (no result: KLK5 inh, thrombin 1536, FXIa inh 1536, FXIIa inh)
CCCCCCCCn1c(N2CCN(c3cccc(Cl)c3)CC2)nc2c1c(=O)[nH]c(=O)n2C	none
CC1(C)Cc2ccccc2-c2nc3n(c(=O)c21)CCS3	EP2 mod 74 | EP2 confirm active
COc1ccc(S(=O)(=O)NC(C)C(=O)Nc2cccc(C(C)=O)c2)cc1 (stereo not given)	thrombin 1536 47
COC(=O)c1cc2sccc2n1Cc1nc(-c2ccc(Cl)cc2)oc1C	none
O=C(Nc1nnc(Cc2cccc(F)c2)s1)c1ccnc2ccc(Cl)cc12	none (no result: KLK5 inh, thrombin 1536, FXIa inh 1536, FXIIa inh)
CC(C)Sc1cc(N2CCCC2)nc(-c2ccccc2)n1	none
C/C=C(\C)C(=O)OC1[C@@H]2C=C3C(CC[C@]4(C)C3CC(=O)O[C@H]4c3ccoc3)C(C)(C2=O)[C@@H](C(O)C(=O)OC)C1(C)C (stereo not given in full)	none (no result: KLK5 inh, thrombin 1536, FXIa inh 1536, FXIIa inh)
CC1(c2ccccc2)CC(C)(C)N(C(=O)C2CCCO2)c2ccccc21 (stereo not given)	EP2 mod 68.9 | EP2 confirm active
CCOc1ccccc1COC(=O)c1cccc(-n2cnnn2)c1	EP2 mod 71 | EP2 confirm inactive
C=CCSc1nccc(-c2cc(Cl)sc2Cl)n1	EP2 mod 66.8 | EP2 confirm inactive
Cn1c2ccccc2n2c(=O)n(CC(=O)N3CCOCC3)nc12	none (no result: KLK5 inh, thrombin 1536, FXIa inh 1536, FXIIa inh)
CCC(=O)Nc1cccc(C(=O)/C=C/c2ccc(F)cc2)c1	none
C=CCSc1nc(Oc2ccccc2)c2sccc2n1	EP2 mod 69 | EP2 confirm inactive
CSc1ncc2c(n1)-c1cc(C)ccc1SC2	EP2 mod 78.2 | EP2 confirm active
CCC(C)(C)NC(=O)/C=C/c1ccc(OC)c(S(=O)(=O)N2CCOCC2)c1	KLK5 inh 43
S=c1[nH]nc(CSc2nc3ccccc3s2)n1Cc1ccccc1	none | EP2 confirm inactive
O=C(Cc1ccc(Cl)cc1)Nc1ccccc1Sc1ccccc1	EP2 mod 75 | EP2 confirm active
COc1cc(C2Oc3cc(C4Oc5cc(O)cc(O)c5C(=O)C4O)ccc3OC2CO)ccc1O (stereo not given)	EP2 mod 80 | EP2 confirm inactive
COc1ccc2cc(CN(Cc3ccc(Cl)cc3)C(=O)NC3CCCCC3)c(=O)[nH]c2c1	none (no result: KLK5 inh, thrombin 1536, FXIa inh 1536, FXIIa inh)
Cc1sc(NC(=O)c2cccs2)c(C(=O)OC(C)C)c1C	EP2 mod 78 | EP2 confirm active
Cc1noc(C)c1CCC(=O)N[C@H](Cn1nnc2ccccc21)C(C)C	none (no result: KLK5 inh, thrombin 1536, FXIa inh 1536, FXIIa inh)
COc1ccc(N2CCN(c3nc4c(c(=O)[nH]c(=O)n4C)n3Cc3cccc(C)c3)CC2)cc1	EP2 mod 70 | EP2 confirm inactive
CN1CCN(c2nc(-c3cccnc3)nc3ccccc23)CC1	none
N#Cc1c(-c2ccco2)nc(SCC(=O)Nc2cccc(Cl)c2)[nH]c1=O	EP2 mod 64 | EP2 confirm inactive
COc1cnn(-c2ccccc2)c(=O)c1SCc1ccc(Cl)c(Cl)c1	none
Cc1ccc2c(c1)NC(C(C)(C)C)CO2 (stereo not given)	none
O=c1cc(N2CCCCC2)c(-c2ccccc2)nn1Cc1ccccc1	EP2 mod 82 | EP2 confirm active
CCOc1ccc(NC(=O)N2CCCC2C(=O)NC2CCCC2)cc1 (stereo not given)	none (no result: KLK5 inh, thrombin 1536, FXIa inh 1536, FXIIa inh)
O=C(N/N=C/c1ccccc1)NC1CCCCC1	EP2 mod 64
CCOc1ccc(S(=O)(=O)NCCC(=O)OCN2C(=O)c3ccccc3C2=O)cc1	none
CCc1nc2ccccc2n1CC(O)COc1ccccc1C(C)=O (stereo not given)	none (no result: KLK5 inh, thrombin 1536, FXIa inh 1536, FXIIa inh)
C#CCOc1ccc(C2C(C#N)=C(N)OC(C)=C2C(=O)OCC)cc1OC (stereo not given)	none (no result: KLK5 inh, thrombin 1536, FXIa inh 1536, FXIIa inh)
CC(C)Oc1nc(-c2ccccc2O)nc2ccccc12	EP2 mod 80 | EP2 confirm active
COc1cccc(-c2nc(N3CCC(C)CC3)c3ccccc3n2)c1O	none
COc1ccccc1-c1ccc(NS(=O)(=O)c2cn(C)nc2C)cc1	none (no result: KLK5 inh, thrombin 1536, FXIa inh 1536, FXIIa inh)
Cc1nn(C)cc1S(=O)(=O)NC1CCN(Cc2ccccc2)C1 (stereo not given)	none (no result: KLK5 inh, thrombin 1536, FXIa inh 1536, FXIIa inh)
Cc1ccc(C)c(-n2c(SCC(=O)O)nc3ccccc3c2=O)c1	none (no result: KLK5 inh, thrombin 1536, FXIa inh 1536, FXIIa inh)
CC(C)CCn1c(N2CCN(c3cccc(Cl)c3)CC2)nc2c1c(=O)[nH]c(=O)n2C	EP2 mod 65 | EP2 confirm inactive
N#CC1=C(N)SC(N)=C(C#N)C1c1ccoc1	EP2 mod 68 | EP2 confirm inactive
Cc1cnn(-c2nc(-c3ccccc3)cc(-c3ccccc3)n2)c1	EP2 mod 67 | EP2 confirm active
Cc1c(NC(=S)NC(=O)c2ccc(-c3ccc(Cl)cc3)o2)cccc1C(=O)O	EP2 mod 99 | EP2 confirm active
COc1cccc(-c2nc(Oc3cc(C)cc(C)c3)c3ccccc3n2)c1O	none
Clc1ccc(/C=C/c2nc(Cl)c(-c3ccc(Cl)cc3)c(Cl)n2)cc1	EP2 antag 43!
CCCCc1[nH]c(=O)c(C#N)c2c1CSC(C)(C)C2	none
O=C(N/N=C/c1cccc(F)c1)NC1CCCCC1	EP2 mod 85 | EP2 confirm active
CSc1ccccc1C(=O)C1CCCN(S(=O)(=O)N(C)C)C1 (stereo not given)	FXIIa inh 102
